From PubChem BioAssay
MrgX1 ag: human MrgX1 receptor agonism, primary screen; Q96LB2; MrgX1-HEK293 cells, Fluo-4 calcium fluorescence, agonist mode; active compounds read high; B-score at 10 µM; 310,000 tested, 0.44% active; AID 588627;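 active = calcium response B-score plate-corrected fluorescence ratio at least 3 library SD, with starting fluorescence B-score inside 5 SD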
Target sequence (Q96LB2 whole entry, looked up): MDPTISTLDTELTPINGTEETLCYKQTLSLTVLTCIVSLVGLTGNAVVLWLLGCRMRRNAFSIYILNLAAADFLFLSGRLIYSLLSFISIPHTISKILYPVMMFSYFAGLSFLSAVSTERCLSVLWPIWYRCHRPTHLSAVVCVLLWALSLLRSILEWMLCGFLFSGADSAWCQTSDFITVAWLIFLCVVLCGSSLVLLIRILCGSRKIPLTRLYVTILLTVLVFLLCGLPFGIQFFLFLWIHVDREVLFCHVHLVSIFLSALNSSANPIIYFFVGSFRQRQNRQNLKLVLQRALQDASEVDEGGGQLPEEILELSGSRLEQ
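Material – MrgX1-expressing HEK293 cells · Input – 15,000 cells seeded per well · Dosing – compound as first of three additions · Times – overnight seeding, then 1 h dark dye loading · Measured by – kinetic Fluo-4 NW fluorescence of intracellular calcium · Read-out – B-scored fluorescence response ratio · Benchmarks – positive and negative control wells on each plate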
MrgX1 antagonist: blocks BAM8-22 activation of human MrgX1 receptor; B-score at 10 µM; 310,000 tested, 1.3% active; Q96LB2; MRGX1-HEK293 calcium flux, Fluo-4, BAM8-22 antagonism; active compounds read low; AID 588676;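 active = calcium-response B-score plate-corrected more than 3 library SD below zero, starting fluorescence within 5 deviations, no agonist response on first addition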;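 note: peak minus trough fluorescence over baseline after final BAM8-22 challenge near maximal dose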
RGS4 pot: potentiators or activators of RGS4 | HEK293 M3R/inducible RGS4, carbachol calcium flux Fluo4; active compounds read low | B-score at 10 µM | 310,000 tested, 0.92% active | AID 463111;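 active = B-score of the integrated calcium signal more than 4 SD below the library mean, with starting fluorescence not abnormally high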;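 note: negative B-score means reduced calcium response which marks RGS4 activation or potentiation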
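Material: Inducible-RGS4 HEK293 cells carrying M3 receptor; also added: carbachol at ECmax as muscarinic agonist stimulus; incubation: compound preincubation 20 min at room temperature before agonist; signal: Fluo4-AM (2 µM) calcium-flux fluorescence, kinetic read; measure: integrated calcium ratio converted to B score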
MrgX1 allo act: human MrgX1 positive allosteric modulation, primary screen. Q96LB2. 310,000 tested, 0.63% active. MrgX1-HEK293, Fluo-4 calcium flux, FDSS; active compounds read high. B-score at 10 µM;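 active = plate-corrected calcium response at least 3 library SD above typical, normal starting fluorescence, not activating the receptor alone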;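 note: compound read alongside a low EC10 to EC30 dose of BAM8-22 agonist; peak minus trough fluorescence over baseline measured at the second addition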
RGS4 block: inhibitors of human RGS4; HEK293 M3R/RGS4 inducible, Fluo-4 calcium flux; active compounds read high; triggered by carbachol at its EC20; B-score at 10 µM; 310,000 tested, 0.45% active;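 active = B-score, a plate-corrected calcium signal, over three deviations above library mean, with baseline fluorescence within five deviations of library mean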;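 note: RGS4 expression induced by doxycycline in cells with stable M3 receptor; B-score is computed from the integrated fluorescence ratio over baseline after carbachol; higher B-score means a larger calcium signal and so more RGS4 inhibition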
Target sequence (P49798 whole entry, looked up): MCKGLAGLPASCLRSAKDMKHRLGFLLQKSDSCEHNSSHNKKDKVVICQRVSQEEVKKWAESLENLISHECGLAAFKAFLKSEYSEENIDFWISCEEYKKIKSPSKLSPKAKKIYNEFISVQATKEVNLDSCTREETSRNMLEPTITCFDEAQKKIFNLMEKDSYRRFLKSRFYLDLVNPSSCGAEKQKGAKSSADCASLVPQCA
The depositor's hits bear a star; i = inactive; . = not tested or not shown. Only some compounds are listed: those with a hit (about 3.5% of all), similar ones and a draw of the others.

SMILES | MrgX1 ag | MrgX1 antagonist | RGS4 pot | MrgX1 allo act | RGS4 block
CCN(CC)C(=O)C1c2ccccc2Oc2ccccc21 | i | i | i | i | i
CC(CN(C)C)CN1c2ccccc2CCc2ccccc21 (centres undefined) | i | -4.9* | i | i | i
CCCCN(C)CC(O)Cn1cc(/C=C/C(=O)c2ccc(C)cc2)c2ccccc21 (centres undefined) | i | -5.4* | i | i | i
O=C(CSc1nnc(-c2cccnc2)n1Cc1ccco1)N1c2ccccc2Sc2ccccc21 | i | -4.5* | . | i | .
Cc1ccc(C(=O)Nc2ccc(S(=O)(=O)N3CCc4ccccc4C3)cc2)o1 | i | i | i | i | i
O=C(CSc1nnc(-c2ccccc2F)n1CCc1ccccc1)Nc1ccc2[nH]c(=O)[nH]c2c1 | i | i | i | i | i
COc1ccccc1CNC(=O)C1Cc2cc(S(=O)(=O)N3CCCCC3)ccc2N1C(C)=O (centres undefined) | i | i | i | i | i
Cc1c(C)n(CCc2ccccc2)c2ncnc(NCCCN(C)C)c12 | i | i | i | i | i
CCOc1ccc(/C=C2\SC(=S)N(NS(=O)(=O)c3ccccc3)C2=O)cc1OC | i | i | i | i | i
O=S(=O)(c1ccc(-c2ccon2)s1)N1CCCC1 | i | i | i | i | i
O=C(c1ccc(OC2CCN(CCCc3ccccc3)CC2)cc1)N1CCCC1 | i | i | -7.4* | i | i
COc1ccc(OC)c(NC(=O)Nc2ccc3c(c2)OCO3)c1 | i | i | i | i | i
CCOC(=O)CN(C(=O)CNC(=O)c1ccco1)C(C(=O)NC1CCCC1)c1ccccc1OCC (centres undefined) | i | -5.4* | i | i | i
COc1ccccc1/C=C/C(=O)NCC(=O)N=Nc1c(O)[nH]c2ccccc12 | i | i | i | i | i
CCOC(=O)/C(C#N)=C\c1ccc2c(c1)OCO2 | i | i | i | i | i
O=C(Nc1ccc(OC(F)(F)F)cc1)Nc1cccnc1 | i | i | i | i | i
Cc1ccc(C(NC(=O)c2ccccc2)C(Cl)(Cl)Cl)cc1 (centres undefined) | i | i | i | i | i
Cc1cc(O)c(/C=N/OCc2ccc(Cl)cc2Cl)c(=O)o1 | i | i | i | i | i
O=C(/C=C/Nc1ccc(F)cc1)c1cccs1 | i | -5* | i | i | i
COc1cc(/C=C/C(=O)c2ccc3c(c2)OCCO3)cc(Br)c1OCC(=O)N(C)C | i | -5.6* | i | i | i
Cn1c(=O)c2[nH]c(-c3ccc(S(=O)(=O)O)cc3)nc2n(C)c1=O | i | i | i | i | i
Cc1ccc(S(=O)(=O)N2CCN(c3ncnc4sccc34)CC2)cc1 | i | i | i | i | i
CN(C)NC(=S)Nc1ccc(Cl)cc1 | i | -6* | i | i | i
Cc1ccc(C)c(NC(=S)N2CCCCCC2)c1 | i | i | . | i | .
Cc1cccc(CN2C(=O)CCSc3ccc(Cl)cc32)c1 | i | i | i | i | i
SMILES | MrgX1 ag | MrgX1 antagonist | RGS4 pot | MrgX1 allo act | RGS4 block
Cc1nnsc1S(=O)c1ccc(Br)cc1 (centres undefined) | i | i | i | i | i
COc1cc2nc(SCc3c(C)noc3C)n(CCC3=CCCCC3)c(=O)c2cc1OC | i | i | -8.2* | i | i
O=C1C(Cl)=C(NC2CCCCC2)C(=O)N1c1ccc(Cl)cc1 | i | i | i | 15* | i
CCOc1ccc(N2C(=O)CC(Sc3nc(-c4cccs4)cc(C(F)(F)F)c3C#N)C2=O)cc1 (centres undefined) | i | -7.1* | i | i | i
O=C(Cc1ccc(Cl)cc1)Nc1ccccc1N1CCN(C(=O)c2ccccc2)CC1 | i | i | -7.1* | i | i
Cc1ccc(C(=O)N/N=C/c2ccc(OC(=O)c3ccccc3Cl)cc2)cn1 | i | i | i | i | i
CC1CCCN(c2nc(-c3cccnc3)nc3scc(-c4ccccc4)c23)C1 (centres undefined) | i | i | -7.3* | i | i
C=CCOc1ccc(/C=C2\SC(=Nc3cccnc3)NC2=O)cc1 | i | -4.9* | i | i | i
Cc1ccc(-c2csc(NC(=O)c3ccc(Br)cc3)c2C(=O)O)cc1 | 31* | i | i | i | i
COc1ccccc1C(=O)NCC(=O)NCCc1ccc(Cl)cc1 | i | i | i | i | i
O=C(CSc1ccc(-c2ccc(F)cc2)nn1)NC1CCCCC1 | i | i | i | i | i
CN(C)S(=O)(=O)N1CCC(Oc2cccc(C(=O)NCCC3=CCCCC3)c2)CC1 | i | -4.5* | i | i | i
COc1ccc(/C=C2\SC(=S)N(NS(=O)(=O)c3ccc(C)cc3)C2=O)c(OC)c1 | i | i | -8.2* | i | i
CN1[C@@H]2CC[C@H]1CC(OC(=O)C(CO)c1ccccc1)C2 (some centres undefined) | i | i | -7* | i | i
COc1ccc2c(Cl)c(C(=O)N/N=C3\CCCC(=O)C3)sc2c1 | i | -7.4* | i | i | i
COc1ccc(NC(=O)C2CCN(S(=O)(=O)c3ccc(Br)s3)CC2)cc1OC | i | i | i | i | i
Cc1cccc(N2CCN(C(=O)c3ccc(-n4cncn4)c([N+](=O)[O-])c3)CC2)c1C | i | -4.9* | i | i | i
COc1cnn(-c2ccc(C)cc2)c(=O)c1SCc1ccccc1 | 30* | i | i | i | i
CN1CCN(C(c2ccccc2)c2ccc(Cl)cc2)CC1 (centres undefined) | i | i | . | i | .
O=C(O)c1ccccc1Nc1ccc2nonc2c1[N+](=O)[O-] | . | . | i | . | i
CC12CCC(C(=O)Nc3nccs3)(OC1=O)C2(C)C (centres undefined) | i | i | i | i | i
O=C1CSC(c2cccc([N+](=O)[O-])c2)N1c1ccccc1 (centres undefined) | i | i | -7.5* | i | i
COc1cccc(C(=O)N2C(C(=O)O)CSC2c2ccccc2Cl)c1 (centres undefined) | i | i | i | i | i
N#CC1=C(N)SC(N)=C(C#N)C1c1ccoc1 | 37* | i | i | i | i
Cc1cc(N2CCCCC2)n2ncc(-c3ccc(Cl)cc3)c2n1 | i | i | i | i | i
CCN1/C(=C\c2ccc3cc(C)ccc3[n+]2CC)Sc2cc(C)c(C)cc21 | . | . | i | . | i
